# Source: PubChem
# CHRM5 agonist = agonists of human muscarinic M5 receptor (CHRM5); P08912; AID 624037; activation, % at 3 µM; CHO-K1 hM5 cells, Fluo-8 calcium fluorescence; 0% DMSO wells, 100% maximal acetylcholine response; hit rate 0.19% among 360,000;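 active means activation above the run's mean over test compounds plus 3 SD, cut at about 23% in these data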;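 further: signal is peak over basal fluorescence ratio across the kinetic read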
# Target sequence (P08912 whole entry, looked up): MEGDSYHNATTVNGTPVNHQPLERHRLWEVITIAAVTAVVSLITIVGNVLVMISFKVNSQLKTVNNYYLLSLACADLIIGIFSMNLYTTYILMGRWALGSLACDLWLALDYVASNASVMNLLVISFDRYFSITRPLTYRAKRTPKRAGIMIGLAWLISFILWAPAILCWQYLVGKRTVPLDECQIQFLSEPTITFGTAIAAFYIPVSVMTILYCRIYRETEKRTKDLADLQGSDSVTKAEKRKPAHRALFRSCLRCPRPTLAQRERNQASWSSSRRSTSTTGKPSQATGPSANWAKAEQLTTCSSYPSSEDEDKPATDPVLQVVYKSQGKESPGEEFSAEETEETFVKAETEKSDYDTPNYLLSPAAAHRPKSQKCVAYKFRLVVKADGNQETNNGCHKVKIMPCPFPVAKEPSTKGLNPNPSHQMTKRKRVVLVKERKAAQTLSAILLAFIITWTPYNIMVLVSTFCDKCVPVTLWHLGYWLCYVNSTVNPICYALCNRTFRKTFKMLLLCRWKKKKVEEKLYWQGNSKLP
# CHRM4 antagonist = antagonists of human muscarinic M4 receptor (CHRM4); hit rate 0.73% among 360,000; inhibition, % at 3 µM; CHO-hM4 cells, ACh EC80, Fluo-8 calcium fluorescence;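 active means inhibition above its plate's cutoff, the mean inhibition of sample wells plus 3 SD, cut at about 27% in these data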;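 further: 0% = acetylcholine EC80 with DMSO and 100% = DMSO without agonist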
# M5 PAM = potentiates acetylcholine response at human M5 receptor; activation, % at 3 µM; hit rate 0.3% among 360,000; CHO-K1 hM5, Fluo-8 calcium, ACh EC20 PAM; 0% = ACh EC20, 100% = ACh EC100; AID 624038; P08912;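 active means activation above the run cutoff, the mean activation of all test compounds plus 3 SD, cut at about 18% in these data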
#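 Probe or stimulus: acetylcholine, EC20 level; Assay system: human M5 receptor in CHO-K1 cells; Schedule: compound preincubation 140 s before EC20 acetylcholine addition; Technique: intracellular calcium via Fluo-8 fluorescence; Dosing: single-point, 3 µM nominal; Read-out basis: percent activation from peak-over-basal fluorescence ratio, scaled EC20-to-EC100 acetylcholine; Repeats: one well per compound, no replicates.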
# CHRM4 agonist = CHRM4 agonism in calcium assay | P08173 | CHO-K1 hM4/Gqi5, Fluo-8 calcium fluorescence; vehicle 0%, full acetylcholine response 100% | activation, % at 3 µM | hit rate 0.14% among 360,000 | AID 624127;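 active means activation above the run mean over all test wells plus 3 SD, cut at about 32% in these data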;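 further: peak over basal fluorescence ratio per well then scaled between controls; 0% = DMSO wells and 100% = acetylcholine at EC100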
# CHRM5 antagonist = CHRM5 antagonism in calcium assay | P08912 | CHO-hM5 cells, Fluo-8 calcium fluorescence, ACh EC80 | inhibition, % at 3 µM | hit rate 0.59% among 360,000;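 active means inhibition above a per-plate cutoff, the mean of that plate's test compounds plus 3 SD, cut at about 27% in these data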;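 further: 0% = acetylcholine EC80 with DMSO and 100% = DMSO without agonist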
# M4 PAM = potentiates acetylcholine response at human M4 receptor | P08173 | CHO-K1 hM4/Gqi5, Fluo-8 calcium fluorescence, ACh EC20; 0% = ACh EC20, 100% = maximal ACh | activation, % at 3 µM | hit rate 0.4% among 360,000;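 active means activation above its plate's cutoff, the mean activation of sample wells plus 3 SD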
# * marks the source's active call; other numbers are inactive results; ! = a repeat was not active. Shown are actives, neighbours in structure and some others; about 1.9% of the full set was active somewhere.
SMILES,CHRM5 agonist,CHRM4 antagonist,M5 PAM,CHRM4 agonist,CHRM5 antagonist,M4 PAM
O=C(CN1CCN(c2ccccn2)CC1)N1c2ccccc2Sc2ccc(C(F)(F)F)cc21,-2.9,11.5,-15.7,-1.9,3.7,-2.2
Cc1cc(C)nc(SCC(=O)Nc2ccnc3ccccc23)n1,6.6,10.5,-20.5,14.3,35.4*,-7.8
CC1CCCC(NC(=S)Nc2ccc(SC(F)F)cc2)C1C (stereo not drawn),2.8,13.5,-15.5,10.4,30.7*,-13.7
OC[C@@H]1CN(Cc2ccc(-c3ccccc3)cc2)C[C@H](n2cnc3c(NCc4ccco4)ncnc32)O1,4.7,29.0*,-13.5,23.7,25.4,-6.6
CC(C)(CC(=O)N1CCN(c2ccc(Cl)cc2)CC1)CC1=NS(=O)(=O)c2ccccc2N1,7.8,26.4*,-23.2,21.6,28.0*,-18.5
Cc1ccc(-n2c(CSc3nc(C)cc(C)n3)nnc2SCC(=O)Nc2nccs2)cc1,4.4,38.0*,9.2,2.8,-6.0,24.9
CCN1CCC2(CC1)N=C(c1ccc(F)cc1)C(=S)N2C(=O)c1ccc(C(C)(C)C)cc1,-8.0,17.6,-19.4,1.9,76.2*,-9.6
CCOC(=O)C1=C(C)N=C2c3ccccc3C(=O)C2C1c1ccc(Cl)cc1 (stereo not drawn),-1.9,5.6,-3.1,6.1,0.5,-6.5
Cc1ccc(NC(=S)NNC(=O)c2cccc([N+](=O)[O-])c2)cc1Cl,5.4,-13.4,-26.3,13.3,27.9*,-19.3
CCOC(=O)/C=C/C(=O)Nc1ccc(Oc2ccccc2)cc1,-2.8,20.0,-26.0,13.0,35.8*,-15.7
Nc1ccc2nc(SCC(=O)Nc3ccc(N4CCOCC4)c(Cl)c3)sc2c1,4.8,6.1,-20.9,13.7,27.4*,-11.3
O=C(Nc1nnc(-c2ccccc2Cl)o1)c1nc2ccccc2s1,65.1*,-5.8,-16.6,110.7*,7.2,-9.1
O=C1N/C(=N\S(=O)(=O)c2ccccc2)S/C1=C\c1cc([N+](=O)[O-])ccc1O,44.8*,20.4,-18.4,124.9*,15.0,-26.5
CNc1nc(NCc2ccccc2)c2ccccc2n1,0.9,1.9,1.4,6.3,-5.8,-5.3
O=C(Cc1cccs1)NCCS(=O)(=O)N1CCN(c2ccccc2F)CC1,-0.8,-0.5,2.0,4.9,-3.1,1.5
COC(=O)N1C(=O)[C@@](c2ccc(OC)cc2)(C(C)C)N1C(=O)OC,2.6,-4.4,19.5*,1.0,-3.2,12.7
COc1ccc(-c2[nH]c(-c3ccc(C)cc3)nc2SCC(=O)NCc2ccco2)cc1OC,-1.9,-24.3,3.7,0.3,-8.7,20.6*
Cn1cc(C(=O)c2cccc(Cl)c2Cl)cc1C(=O)O,-4.7,-5.5,20.7*,-0.6,-5.8,14.3
COc1ccc2c(c1)OC[C@H]1[C@H]2N2C(=O)c3cc(OC)ccc3NC(=O)[C@@]2(C)[C@H]1c1ccccc1,-0.3,26.5*,-9.9,-0.2,4.3,-6.0
CCCCn1c(N)c(N(CCOC)C(=O)c2ccc(S(=O)(=O)N3CCCCCC3)cc2)c(=O)[nH]c1=O,2.2,-4.5,0.5,0.2,0.8,1.8
Oc1ccc(Cl)cc1C=Nc1ccc2c3c(cccc13)CC2,52.9*,36.1*,-14.0,71.2*,35.1*,-24.9
CNc1ccc(C=C2C=Cc3ccccc32)cc1,5.6,-5.1,2.1,2.8,2.4,8.1
COc1ccc(CN2C(=O)c3cccnc3C2=O)cc1S(=O)(=O)NC1CCCCC1C (stereo not drawn),0.6,2.0,9.7,1.0,-6.9,-1.4
Cc1ccc(C(C)C)cc1OCC(=O)NNC(=O)Nc1ccccc1,-6.2,61.0*,-3.8,3.6,-0.4,-15.9
Cc1ccc2c(c1)[C@H]1[C@H](CO2)[C@H](c2ccccc2)[C@]2(C)C(=O)Nc3ccccc3C(=O)N12,-6.8,60.3*,-34.2,0.7,20.6,-13.7
SMILES,CHRM5 agonist,CHRM4 antagonist,M5 PAM,CHRM4 agonist,CHRM5 antagonist,M4 PAM
C=CCN(CC=C)S(=O)(=O)c1ccc(C(=O)Nc2nnc(CSC)o2)cc1,6.1,8.9,-3.9,-0.5,5.2,-0.7
c1ccc2[nH]c3cc4ncnc4cc3nc2c1,-0.3,4.8,-3.9,1.3,7.5,8.6
O=C(O)C(Cc1c[nH]c2ccccc12)NS(=O)(=O)c1ccc2ccccc2c1 (stereo not drawn),-1.9,-16.0,7.2,0.1,-13.2,20.4*
CC(O)CC(=O)OC[C@]12CC[C@H]3[C@@](C)(CC[C@H]4C(C)(C)CCC[C@]34C)[C@@H]1CC(C1=CC(=O)OC1O)O2 (stereo partly drawn),0.4,64.3*,-3.2,2.5,13.1,-11.9
CCOC(=O)C1=C(C)NC(=S)N(C=O)C1c1ccccc1 (stereo not drawn),-4.1,-10.2,-2.8,0.2,4.5,14.9
NC(=O)CC(NC(=O)Cc1cccc2ccccc12)c1ccc(NC2CCCC2)c([N+](=O)[O-])c1 (stereo not drawn),2.3,0.7,-1.9,1.4,2.8,2.8
CCOC(=O)c1sc(=S)n(-c2ccccc2)c1SC,-7.4,14.1,-11.4,-1.8,1.8,-17.7
CCCCCCCCNc1ncnc2ccccc12,2.6,27.0*,-15.0,8.7,42.8*,-18.9
CN(C)C1CN(Cc2cn(Cc3cccc(C(F)(F)F)c3)nn2)S(=O)(=O)C1 (stereo not drawn),0.7,-4.1,-11.0,0.7,4.0,1.1
O=C(Cc1cc(=O)[nH][nH]1)N/N=C/C(Cl)=C/c1ccccc1,-1.1,-3.5,-0.8,0.2,-0.3,35.1*!
O=C(OCCCN1CCCC1)C1(c2ccccc2)CCCC1,-14.0,62.6*,-23.5,1.5,38.8*,-30.9
O=C(Nc1c[nH]c(=O)[nH]c1=O)c1cccc(F)c1,-2.7,-1.9,-4.5,1.2,13.1,0.0
COC(=O)N1C(=O)[C@](c2ccc(Cl)cc2)(C(C)C)N1C(=O)OC,4.1,10.5,-17.6,20.2,17.9,-8.4
O=C(NCc1cccs1)c1cccc2c(-c3ccc(F)c(F)c3)coc12,-0.4,-9.3,-7.3,3.4,3.0,-3.7
CCN(CCn1cccn1)C(=O)CCc1nnc(-c2ccc3c(c2)OCO3)o1,0.5,0.5,21.7*,0.4,-6.0,8.7
CCn1c(SCC(=O)N2CCCCC2C)nnc1-c1ccco1 (stereo not drawn),-1.4,5.4,-4.5,0.5,5.4,-5.8
Cc1cc(Cl)cc(Cl)c1OCC(=O)NCc1ccco1,-9.9,1.7,21.6*,-0.4,1.2,3.4
O=S(=O)(Nc1ccc(N2CCOCC2)cc1)c1cc(Cl)ccc1Cl,3.2,-8.0,18.1*,5.7,12.3,1.2
C=CCSc1nc(-c2ccc(OC)cc2)c(C#N)c(=O)n1CC=C,-7.7,-0.3,-8.5,2.2,3.3,-9.2
CC(=O)NC(=S)Nc1ccc(NC(=S)NC(=O)/C=C/c2ccco2)cc1,24.9*,-19.0,9.8,1.4,10.8,34.0*
